Data from ChEMBL document CHEMBL1142939, “Neopeltolide, a macrolide from a lithistid sponge of the family Neopeltidae” (J Nat Prod, 2007).
≈ marks a conversion by molar mass, not a printed value.

What was measured:
A549 [1] = experiment: Cell cycle arrest in A549 cells by accumulation at G1 phase at 100 nM; type: functional, Homo sapiens
A549 [2] = experiment: Cell cycle arrest in A549 cells by accumulation at S phase at 100 nM; type: functional, Homo sapiens
A549 [3] = experiment: Cell cycle arrest in A549 cells by accumulation at G2/M phase at 100 nM; type: functional, Homo sapiens
Candida albicans [4] = experiment: Antifungal activity against Candida albicans ATCC 44506 at 25 ug/disk by agar diffusion assay; type: functional; settings: read-out: IZ
Summary of the method: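 Sabouraud dextrose agar plates seeded with 10^5/mL C. albicans. Disks loaded with 25 µg compound, dried and placed on the agar. Incubated 37 °C for 24 h, then the growth-inhibition zone was measured. A nystatin disk (100 IU) ran on the same plate as control.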

Candida albicans [5] = experiment: Antifungal activity against Candida albicans ATCC 44506 by broth dilution assay; type: functional
Summary of the method: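 Broth microdilution in 96-well plates, seeded at 10^3 cells/mL. Compound tested as 2-fold dilutions from 5 to 0.4 µg/mL. Incubated 37 °C for 24 h. MIC taken as the lowest concentration completely inhibiting growth. 5-Fluorocytosine served as antifungal control.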

A549 [6] = experiment: Cytotoxicity against human A549 cells ATCC CCL-185 by MTT assay; type: cell-based
Summary of the method: (§1)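 MTT cell proliferation assay following previously described protocols. Each sample assayed at least three times to derive the final IC50.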

[7] = Cytotoxicity against human NCI-ADR-RES cells by MTT assay; type: cell-based; summary of the method: as §1
[8] = Cytotoxicity against mouse NCI-P388 cells by MTT assay; type: cell-based; summary of the method: as §1
[9] = Cytotoxicity against p53 mutated PANC1 cells ATCC CRL1469 by MTT assay; type: cell-based; settings: human, panc-1; summary of the method: as §1
DLD-1 = experiment: Cytotoxicity against p53 mutated NCI-DLD1 cells by MTT assay; type: cell-based; settings: human; summary of the method: as §1
A549 [10] = experiment: Cell cycle arrest in A549 cells by accumulation at G1 phase at 10 nM; type: functional, Homo sapiens
A549 [11] = experiment: Cell cycle arrest in A549 cells by accumulation at S phase at 10 nM; type: functional, Homo sapiens
A549 [12] = experiment: Cell cycle arrest in A549 cells by accumulation at G2/M phase at 10 nM; type: functional, Homo sapiens
A549 [13] = experiment: Cell cycle arrest in A549 cells by accumulation at G1 phase at 1 nM; type: functional, Homo sapiens
A549 [14] = experiment: Cell cycle arrest in A549 cells by accumulation at S phase at 1 nM; type: functional, Homo sapiens
A549 [15] = experiment: Cell cycle arrest in A549 cells by accumulation at G2/M phase at 1 nM; type: functional, Homo sapiens
A549 [16] = experiment: Cell cycle arrest in A549 cells by accumulation at G1 phase at 0.1 nM; type: functional, Homo sapiens
A549 [17] = experiment: Cell cycle arrest in A549 cells by accumulation at S phase at 0.1 nM; type: functional, Homo sapiens
A549 [18] = experiment: Cell cycle arrest in A549 cells by accumulation at G2/M phase at 0.1 nM; type: functional, Homo sapiens

SMILES	Activity (A549 [1])	Activity (A549 [2])	Activity (A549 [3])	zone of inhibition at 25 µg/disc (Candida albicans [4])	MIC (Candida albicans [5])	IC50 (A549 [6])	IC50 [7]	IC50 [8]	Activity [9]	Activity (DLD-1)	Activity (A549 [10])	Activity (A549 [11])	Activity (A549 [12])	Activity (A549 [13])	Activity (A549 [14])	Activity (A549 [15])	Activity (A549 [16])	Activity (A549 [17])	Activity (A549 [18])
CC(=O)O[C@H]1C(=O)[C@@]2(C)[C@H]([C@H](OC(=O)c3ccccc3)[C@]3(O)C[C@H](OC(=O)[C@H](O)[C@@H](NC(=O)c4ccccc4)c4ccccc4)C(C)=C1C3(C)C)[C@]1(OC(C)=O)CO[C@@H]1C[C@@H]2O [PACLITAXEL]	1.56%	0%	98.44%																
CCC[C@@H]1C[C@H](OC)C[C@H](C)C[C@@H]2C[C@@H](OC(=O)/C=C\CCc3coc(/C=C\CNC(=O)OC)n3)C[C@H](CC(=O)O1)O2 [NEOPELTOLIDE]	63.03%	22.02%	14.95%	17 mm	0.625 mg/L (≈ 1.06 µM)	1.2 nM	5.1 nM	0.56 nM	Active	Active	59.66%	30.27%	10.07%	46.11%	39.95%	13.94%	46.4%	40.01%	13.59%
